Source: ChEMBL document CHEMBL1156168, “Eastern extension of azoles as non-nucleoside inhibitors of HIV-1 reverse transcriptase; cyano group alternatives” (Bioorg Med Chem Lett, 2010)

How the values were obtained:
[1] = test system: MT2; test: (§1) Cytotoxicity against human MT2 cells by MTT assay; format: cell-based; details: mt2
[2] = test system: Human immunodeficiency virus 1; test: Antiviral activity against HIV1 3B infected in human MT2 cells assessed as inhibition of virus replication by MTT assay; format: functional, organism-based; details: Human immunodeficiency virus 1, 3B
Summary of the method: (§2)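 HIV-1 (IIIB or RT-variant strain) infection of human MT-2 T-cells. Protection of the infected cells was read out by the MTT colorimetric method.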

[3] = test system: MT2; test: Cytotoxicity against human MT2 cells infected with HIV1 harboring reverse transcriptase K103N/Y181C mutation by MTT assay; format: cell-based
[4] = test system: Human immunodeficiency virus 1; test: Antiviral activity against HIV1 reverse transcriptase Y181C mutant infected in human MT2 cells assessed as inhibition of viral replication by MTT assay; format: functional, organism-based; details: Human immunodeficiency virus 1, MT2; summary of the method: as §2
[5] = test system: MT2; test: Cytotoxicity against human MT2 cells infected with HIV1 harboring reverse transcriptase Y181C mutation by MTT assay; format: cell-based
[6] = test system: Human immunodeficiency virus 1; test: Antiviral activity against HIV1 reverse transcriptase K103N/Y181C double mutant infected in human MT2 cells assessed as inhibition of viral replication by MTT assay; format: functional, organism-based; details: Human immunodeficiency virus 1, MT2; summary of the method: as §2
[7] = as §1; format: cell-based; details: MT2 cells

OCc1ccc(Nc2ncc(Cc3c(F)cccc3F)o2)cc1Cl
CC50 [1]: 90 µM | EC50 [2]: 0.26 µM

Fc1cccc(F)c1Cc1cnc(Nc2ccc(COc3ccncc3)cc2)o1
CC50 [1]: > 100 µM | EC50 [2]: 0.4 µM

Fc1cccc(F)c1Cc1cnc(Nc2ccc(CCOc3ccncc3)cc2)o1
CC50 [1]: 11 µM | EC50 [2]: 1.1 µM

CSCc1ccc(Nc2ncc(Cc3c(F)cccc3F)o2)cc1
CC50 [1]: > 100 µM | EC50 [2]: 1.2 µM

Cc1cc(C#N)cc(C)c1Oc1nc(Nc2ccc(C#N)cc2)nc(N)c1Br [ETRAVIRINE]
CC50 [3]: > 0.1 µM | CC50 [1]: > 0.1 µM | EC50 [4]: 0.011 µM | CC50 [5]: > 0.1 µM

Fc1cccc(F)c1Cc1cnc(Nc2ccc(COc3ccncc3)c(Cl)c2)o1
CC50 [1]: 3.8 µM | EC50 [2]: 0.03 µM

Fc1cccc(F)c1Cc1cnc(Nc2ccc(Oc3ccncc3)cc2)o1
CC50 [3]: 17 µM | CC50 [1]: 21 µM | EC50 [2]: 0.19 µM | EC50 [4]: 5 µM | EC50 [6]: 12 µM | CC50 [5]: 17 µM

Cc1ccnc2c1NC(=O)c1cccnc1N2C1CC1 [NEVIRAPINE]
CC50 [7]: > 100 µM

Clc1cccc(Cl)c1Cc1nnc(Nc2ccc(COCc3ccccn3)cc2)o1
CC50 [1]: > 100 µM | EC50 [2]: 5 µM

Fc1cccc(F)c1Cc1cnc(Nc2ccc(-c3cccnc3)c(Cl)c2)o1
CC50 [3]: 12.5 µM | CC50 [1]: 8.9 µM | EC50 [2]: 0.073 µM | EC50 [4]: 6 µM | CC50 [5]: 15 µM

N#Cc1ccc(Nc2ncc(Cc3c(F)cccc3F)o2)cc1Cl
EC50 [2]: 0.006 µM

O=c1ccn(CCOc2ccc(Nc3ncc(Cc4c(F)cccc4F)o3)cc2)c(=O)[nH]1
CC50 [1]: 73 µM | EC50 [2]: 25 µM

Fc1cccc(F)c1Cc1cnc(Nc2ccc(Oc3cccnc3)c(Br)c2)o1
CC50 [1]: 7.5 µM | EC50 [2]: 0.034 µM

OCc1ccc(Nc2ncc(Cc3c(F)cccc3F)o2)cc1
CC50 [1]: > 100 µM | EC50 [2]: 3.8 µM

Fc1cccc(F)c1Cc1cnc(Nc2ccc(Oc3cccnc3)cc2)o1
CC50 [1]: 22 µM | EC50 [2]: 0.31 µM

Clc1cccc(Cl)c1Cc1nnc(Nc2ccc(COCc3ccoc3)cc2)o1
CC50 [1]: 21 µM

COCc1ccc(Nc2ncc(Cc3c(Cl)cccc3Cl)o2)cc1
CC50 [1]: 8.1 µM | EC50 [2]: 1.2 µM

COCc1ccc(Nc2ncc(Cc3c(F)cccc3F)o2)cc1
CC50 [1]: 32 µM | EC50 [2]: 2.1 µM

Cc1cn([C@H]2C=C[C@@H](CO)O2)c(=O)[nH]c1=O [STAVUDINE]
EC50 [2]: 1.4 µM | EC50 [4]: 0.7 µM | EC50 [6]: 0.5 µM

[O-][n+]1ccc(OCc2ccc(Nc3ncc(Cc4c(F)cccc4F)o3)cc2Cl)cc1
CC50 [3]: 2.1 µM | CC50 [1]: 1.7 µM | EC50 [2]: 0.011 µM | CC50 [5]: 2.7 µM

Fc1cccc(F)c1Cc1cnc(Nc2ccc(-c3ccncc3)c(Cl)c2)o1
CC50 [3]: 9.1 µM | CC50 [1]: 9.3 µM | EC50 [2]: 0.14 µM | EC50 [4]: 3.8 µM | EC50 [6]: 5.6 µM | CC50 [5]: 11 µM

O=c1ncccn1SCCc1ccc(Nc2ncc(Cc3c(F)cccc3F)o2)cc1
CC50 [1]: > 100 µM | EC50 [2]: 13 µM

Clc1cccc(Cl)c1Cc1nnc(Nc2ccc(COCc3ccccc3)cc2)o1
CC50 [1]: 84 µM

Clc1cccc(Cl)c1Cc1nnc(Nc2ccc(COCc3ccncc3)cc2)o1
CC50 [1]: 81 µM | EC50 [2]: 1.6 µM

OCCc1ccc(Nc2ncc(Cc3c(F)cccc3F)o2)cc1
CC50 [1]: 35 µM | EC50 [2]: 2.7 µM

COCc1ccc(Nc2nnc(Cc3c(Cl)cccc3Cl)o2)cc1
CC50 [1]: 100 µM | EC50 [2]: 4.3 µM

Clc1cccc(Cl)c1Cc1nnc(Nc2ccc(COCc3ccsc3)cc2)o1
CC50 [1]: > 100 µM

Fc1cccc(F)c1Cc1cnc(Nc2ccc(Oc3cccnc3)c(Cl)c2)o1
EC50 [4]: 3.2 µM | EC50 [6]: 4.5 µM

Fc1cccc(F)c1Cc1cnc(Nc2ccc(COCc3ccco3)cc2)o1
CC50 [1]: 31 µM | EC50 [2]: 1.6 µM

Fc1cccc(F)c1Cc1cnc(Nc2ccc(Oc3ccncc3)c(Cl)c2)o1
CC50 [3]: 17 µM | CC50 [1]: 21 µM | EC50 [2]: 0.12 µM | EC50 [4]: 2.3 µM | EC50 [6]: 7.2 µM | CC50 [5]: 17 µM

O=C1Nc2ccc(Cl)cc2[C@@](C#CC2CC2)(C(F)(F)F)O1 [EFAVIRENZ]
CC50 [3]: > 0.1 µM | CC50 [1]: > 0.1 µM | CC50 [5]: > 0.1 µM

Clc1cccc(Cl)c1Cc1nnc(Nc2ccc(COCc3cccnc3)cc2)o1
CC50 [1]: 81 µM | EC50 [2]: 4.6 µM

Clc1cccc(Cl)c1Cc1nnc(Nc2ccc(COCc3ccco3)cc2)o1
CC50 [1]: 12 µM | EC50 [2]: 2.8 µM
